Assay outcomes (PubChem BioAssay)
ABHD4 inh: inhibits mouse alpha/beta hydrolase domain 4; inhibition, % at 8.92 µM; purified mABHD4, FP-Rh probe fluorescence polarization; actives 0.54% (n = 370,000); AID 720543; Q8VD66;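 active = inhibition exceeding the mean over every tested compound plus 3 SD, cut at about 30% in these data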;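 also: 0% = plate median of compound wells and 100% = S159A mutant with DMSO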
Target sequence (Q8VD66 whole entry, looked up, the tested form may be a part): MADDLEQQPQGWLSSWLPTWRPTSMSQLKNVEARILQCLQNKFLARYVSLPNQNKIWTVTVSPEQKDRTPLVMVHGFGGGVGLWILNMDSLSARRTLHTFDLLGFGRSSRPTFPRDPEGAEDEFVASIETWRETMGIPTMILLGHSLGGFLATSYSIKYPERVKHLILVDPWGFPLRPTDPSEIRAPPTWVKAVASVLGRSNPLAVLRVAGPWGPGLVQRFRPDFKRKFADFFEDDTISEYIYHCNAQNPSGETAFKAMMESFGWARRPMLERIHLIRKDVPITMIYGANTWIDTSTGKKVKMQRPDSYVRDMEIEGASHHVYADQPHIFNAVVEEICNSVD
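Assay system: wild-type mouse ABHD4 protein; compound: single nominal dose of 8.92 µM, 0.89% DMSO final; schedule: 45 min + 60 min at 25 °C; measured by: FP readout, ex 525 nm / em 598 nm; evaluation: % inhibition of FP-Rh probe binding versus controls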
LEDGF integ inh: blocks HIV-1 LEDGF/p75-dependent DNA integration | TR-FRET IN-LEDGF/p75 DNA integration, Eu/Cy5 | inhibition, % at 3.7 µM | actives 0.64% (n = 370,000) | AID 743269;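 active = inhibition above the screen-wide mean plus 3 SD, cut at about 13% in these data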;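 also: signal is the Cy5 over europium emission ratio at 671 and 618 nm; 0% = plate median of compound wells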
DAGLB inhibitor: diacylglycerol lipase beta (human) inhibition; HEK293T DAGLB membrane lysate, EnzChek fluorogenic substrate; AID 504411; inhibition, % at 5.17 µM; actives 0.059% (n = 340,000); Q8NCG7; in the data active = inhibition above about 34%;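 also: 0% = enzyme with vehicle and 100% = wells lacking enzyme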
rCAG binder: molecules binding r(CAG) RNA repeats | r(CAG) RNA repeat, TO-PRO-1 dye displacement fluorescence | inhibition, % at 3 µM | actives 1.3% (n = 370,000);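 active = inhibition above the plate cutoff, the mean of all test compounds on that plate plus 3 SD, cut at about 35% in these data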;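 also: 0% = DMSO alone and 100% = 100 µM mitoxantrone as full dye displacement; higher means more dye released from RNA so lower well fluorescence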
PRMT1 FP inh: blocks human protein arginine methyltransferase 1; Q99873; recombinant PRMT1, activity-based probe fluorescence polarization; inhibition, % at 2.79 µM; actives 1.3% (n = 370,000);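 active = inhibition above about 21% made by adding two undisclosed values, limit read from the data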
HTRA1 inhibitor: inhibitors of human serine peptidase HTRA1; Q92743; recombinant HTRA1, FP-rhodamine activity-based probe, fluorescence polarization; inhibition, % at 5.96 µM; actives 0.5% (n = 340,000); AID 504803; in the data active = inhibition above about 36%;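 also: 0% = enzyme with DMSO and 100% = wells lacking enzyme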
IN multimer up: HIV-1 integrase multimerization activation, counter-screen; shares compounds with LEDGF integ inh; TR-FRET HIV-1 integrase multimerization, biochemical; activation, % at 7.7 µM; actives 17% (n = 2,000); in the data active = activation above about 8.9%
TRFRET interf: optically interferes with TR-FRET readout in LEDGF counter-screen. shares compounds with LEDGF integ inh. TR-FRET optical interference counterscreen, HIV-1 IN multimerization. inhibition, % at 7.7 µM. 2,000 tested, under 10 active. AID 1053135;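 active = inhibition above the mean over all tested compounds plus 3 SD, which no compound reached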;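 also: 0% = integrase with antibodies and DMSO and 100% = antibodies without integrase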
LEDGF integ conf: confirmation of HIV-1 LEDGF/p75-dependent integration inhibitors; AID 1053136; actives 36% (n = 2,000); shares compounds with LEDGF integ inh; TR-FRET LEDGF/p75-dependent HIV-1 integration, biochemical; inhibition, % at 3.7 µM; in the data active = inhibition above about 14%
The depositor's hits bear a star; . = no result given. Shown are actives, neighbours in structure and some others; about 3.2% of the full set was active somewhere.

SMILES	ABHD4 inh	LEDGF integ inh	DAGLB inhibitor	rCAG binder	PRMT1 FP inh	HTRA1 inhibitor	IN multimer up	TRFRET interf	LEDGF integ conf
Cc1cc(-c2n[nH]c(=S)n2/N=C/c2cccs2)n[nH]1	5.0	37.6*	0.6	3.8	0.6	-0.7	1.6	-8.0	0.6
NC(=O)c1ccc(Cc2ncc(C(F)(F)F)cc2Cl)s1	-3.0	1.3	-1.2	-0.6	0.5	-11.8	.	.	.
O=C(COC(=O)/C=C/c1ccco1)Nc1ncc(C(F)(F)F)cc1Cl	15.0	31.3*	-0.7	30.4	17.6	5.0	4.0	-19.9	14.3*
CCCNC(=O)C1CCN(S(=O)(=O)c2ccc3c(c2)OCCO3)CC1	-1.2	-3.1	1.0	-5.6	-1.3	3.1	.	.	.
O=C1C2C3C=CC(C3)C2C(=O)N1c1ccccc1OS(=O)(=O)c1ccccc1 (configuration not stated)	10.3	21.4*	-2.5	-5.1	1.9	-4.8	-0.3	1.0	-2.5
CCc1cccc2c1NC(=O)C21OCCO1	4.0	-3.9	1.1	5.2	-0.1	6.1	.	.	.
CN(C(=O)c1ccccc1OCc1ccc(F)cc1)c1c(N)n(Cc2ccccc2)c(=O)[nH]c1=O	1.1	54.5*	0.1	-7.5	2.5	-0.5	-1.3	6.5	-5.0
Nc1[nH]c(C(=O)c2ccc(Br)cc2)c(-c2ccccc2)c1C(=O)NCCc1c[nH]c2ccccc12	9.9	5.9	.	12.3	-4.0	.	.	.	.
Cn1c(SCC(=O)N2CCOCC2)nnc1-c1cnccn1	-0.9	20.4*	0.1	3.3	-1.6	-0.5	-0.1	0.3	4.1
CC(=O)Nc1ccc(C(=O)N/N=C/c2cc(Br)cc(Br)c2O)cc1	5.5	-4.2	2.2	2.9	1.1	21.2	.	.	.
CCOc1nc(Nc2ccccc2)nc(OCC)n1	-3.9	23.5*	-2.0	0.2	-3.2	-7.5	0.6	-2.9	11.0
N#CCCn1[nH]c(-c2ccccc2)cc1=O	3.6	27.5*	5.9	6.7	6.0	-0.6	6.7	-23.4	6.0
CCOc1ccccc1N(CC(=O)NCc1ccncc1)S(=O)(=O)c1ccccc1	-1.9	1.4	1.3	3.2	-0.6	1.4	.	.	.
CCOc1ccc(S(=O)(=O)NCCC(=O)N2CCN(c3ncccn3)CC2)cc1	0.9	76.7*	-1.5	-1.7	0.3	-1.0	1.4	-6.9	3.4
CCN(CC)S(=O)(=O)c1ccc(Nc2ccc(-c3ccc4c(c3)OCCO4)nn2)cc1	-5.8	-0.7	-3.6	9.2	0.2	-23.4	.	.	.
CCc1ccc2nc(N(CCCN(C)C)C(=O)c3ccc(S(=O)(=O)N4CCCc5ccccc54)cc3)sc2c1	10.7	0.8	-4.8	2.5	8.6	-28.1	.	.	.
Cc1cc(=O)c2c(O)c(O)ccc2o1	23.4	13.8*	3.0	7.8	22.6*	17.6	9.6*	-34.1	9.2
Cc1cccc(-c2ocnc2C(=O)Nc2ncc(C)s2)c1	7.4	-0.7	-22.3	2.1	-1.7	-6.2	.	.	.
COc1ccc(NC(=O)CSc2ccc3c(c2)OCCO3)cc1	-2.7	0.7	-6.7	-1.0	5.5	-2.5	.	.	.
CCOC(=O)C1=C(C)NC(C)=C(C(=O)OCC)C1c1cn(-c2ccccc2)nc1-c1ccco1	-2.5	-1.2	0.9	3.8	-2.0	-2.6	.	.	.
COc1ccc(S(=O)(=O)N(CC(=O)Nc2ccc(S(=O)(=O)N3CCOCC3)cc2)c2ccccc2)cc1	-22.6	20.3*	-5.7	9.5	-0.9	-26.3	0.6	-2.2	0.9
COc1cc(/C=C(\C#N)c2nc3ccccc3[nH]2)cc(OC)c1O	6.4	15.8*	-7.3	-39.2	-7.8	-8.8	7.6	-38.4	2.2
CCn1c(C)[n+](CCCS(=O)(=O)[O-])c2cc(Cl)c(Cl)cc21	-2.6	1.4	-0.6	3.3	-2.2	1.6	.	.	.
O=[N+]([O-])c1cc(Cl)cc(/C=N\Nc2ccccn2)c1O	21.0	0.1	16.1	7.1	-1.0	30.9	.	.	.
CN(CCc1ccccc1)C(=O)c1ccc(NC(=O)Cc2cccc(NC(=O)C3CCN(C(=O)c4ccccc4)CC3)c2)cc1	-2.0	21.1*	-3.8	7.1	2.1	-27.9	-2.6	13.0	0.8
COc1ccccc1NC1C=CS(=O)(=O)C1 (configuration not stated)	6.1	-4.4	2.0	-3.2	-0.5	5.5	.	.	.
